PubChem BioAssay
Activity calls are given as the source filed them.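 Rule for the calls, unless noted: active = compounds giving at least 50% inhibition in the cell-based MKP-3 phosphatase rescue imaging test; inactive = the rest.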

Key:
[1] = inhibitors of TNFa-induced NFkB p65 translocation, primary screen, imaging, HUVEC, MLSMR starter and 10KST1 sets (AID 438;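 active = inhibition above 20% together with a positive visual image hit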;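 note: compound added about 3h40 before a 20 min TNFalpha stimulation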;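 for inhibition: signal is the nuclear over cytoplasmic p65 intensity ratio per well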); details: HUVEC TNFa-induced p65 nuclear translocation; cell count: measured here: nuclei count (cytotoxicity indicator), at 2.08 µM; inhibition: at 2 µM, stronger effect = higher value, 0% TNFa-plus-vehicle, 100% no-TNFa wells
[2] = endothelial E-selectin expression blockers – imaging, HUVEC, immunofluorescence, MLSMR starter and 10KST1 sets, primary screen (AID 487;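 active = visually confirmed hit in the image check and inhibition above 20%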;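 for inhibition: signal is fraction of cell area covered by stained E-selectin grains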;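 for nuclei count: 100% = median nuclei count of all wells on the same plate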); details: HUVEC TNFalpha-induced E-selectin immunofluorescence imaging, at 2 µM; inhibition: stronger effect = higher value; nuclei count: measured here: cell number, toxicity
[3] = Primary imaging screen for DUSP6 inhibitors that restore phospho-Erk in transfected HeLa cells, chemical complementation (AID 609); details: HeLa MKP-3 transfected, phospho-Erk imaging KS statistic, at 10 µM, cells stimulated with TPA for 15 min;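 for inhibition: phospho-Erk level distribution per well compared with pooled transfected vehicle control wells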
[4] = target: Dual specificity protein phosphatase 6 (Homo sapiens) (UniProt Q16828); assay: as above; details: HeLa MKP-3 transfected, phospho-Erk imaging KS statistic; at 10 µM; stronger effect = higher value; cells stimulated with TPA for 15 min
Sequence of Dual specificity protein phosphatase 6 (Homo sapiens) (Q16828 whole entry, looked up): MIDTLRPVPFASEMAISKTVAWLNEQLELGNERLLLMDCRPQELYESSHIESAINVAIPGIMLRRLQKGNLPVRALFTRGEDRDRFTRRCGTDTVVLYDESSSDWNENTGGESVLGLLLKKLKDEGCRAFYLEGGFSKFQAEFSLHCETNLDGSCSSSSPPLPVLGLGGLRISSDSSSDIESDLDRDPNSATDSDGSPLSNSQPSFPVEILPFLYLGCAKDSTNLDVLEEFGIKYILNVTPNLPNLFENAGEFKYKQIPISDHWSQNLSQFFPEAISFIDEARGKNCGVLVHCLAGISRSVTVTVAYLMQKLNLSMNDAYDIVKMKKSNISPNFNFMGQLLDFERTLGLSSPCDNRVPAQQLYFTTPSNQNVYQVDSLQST

[5] = target: Voltage-gated potassium channel subunit beta-2 (Rattus norvegicus) (UniProt P62483); assay: inhibitors of rat Kvbeta2 reductase activity – biochemical, NADPH fluorescence, primary screen (AID 622;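 active = fluorescence slope higher than the sample average by over 3 SD, cut at about -0.22 in these data, passing the limit was not always enough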;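 note: slope of raw intensity against log time taken from 70 to 1610 s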); details: recombinant KvBeta, 4-cyanobenzaldehyde reduction, at 10 µM, stronger effect = higher value
Sequence of Voltage-gated potassium channel subunit beta-2 (Rattus norvegicus) (P62483 whole entry, looked up): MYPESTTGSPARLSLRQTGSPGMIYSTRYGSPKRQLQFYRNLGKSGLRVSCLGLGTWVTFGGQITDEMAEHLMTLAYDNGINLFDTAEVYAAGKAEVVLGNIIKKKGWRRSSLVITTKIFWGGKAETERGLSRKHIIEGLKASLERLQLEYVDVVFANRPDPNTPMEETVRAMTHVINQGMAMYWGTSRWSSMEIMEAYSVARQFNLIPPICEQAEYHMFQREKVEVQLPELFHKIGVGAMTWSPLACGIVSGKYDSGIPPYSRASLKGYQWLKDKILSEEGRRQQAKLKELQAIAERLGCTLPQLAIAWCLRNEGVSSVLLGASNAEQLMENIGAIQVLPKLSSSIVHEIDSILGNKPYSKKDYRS

[6] = target: Voltage-gated potassium channel subunit beta-2 (Rattus norvegicus) (UniProt P62483); assay: enhancers of rat Kvbeta2 NADPH turnover – biochemical, NADPH fluorescence, primary screen (AID 623;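 active = NADPH fluorescence slope more negative than the mean of all samples by about 3 SD, 99.7% confidence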;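 note: fluorescence intensity change per second fitted from 20 to 320 s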); details: Recombinant KvBeta, NADPH fluorescence decrease slope, 10 min; at 10 µM; stronger effect = lower value
[7] = target: Alpha-2C adrenergic receptor (Homo sapiens) (UniProt P18825); assay: compounds altering alpha2C-coupled GIRK flux – cell-based, HEK293 alpha2C/GIRK1/2, thallium flux, primary screen (AID 624;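 active = fluorescence slope after compound addition differing from the mean of all screened samples at 99.7% confidence, in either direction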;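 note: slope of fluorescence ratio to pre-addition baseline per second over 15 to 24 s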); details: thallium flux BTC fluorescence, at 10 µM, actives lie on both sides
Sequence of Alpha-2C adrenergic receptor (Homo sapiens) (P18825 whole entry, looked up): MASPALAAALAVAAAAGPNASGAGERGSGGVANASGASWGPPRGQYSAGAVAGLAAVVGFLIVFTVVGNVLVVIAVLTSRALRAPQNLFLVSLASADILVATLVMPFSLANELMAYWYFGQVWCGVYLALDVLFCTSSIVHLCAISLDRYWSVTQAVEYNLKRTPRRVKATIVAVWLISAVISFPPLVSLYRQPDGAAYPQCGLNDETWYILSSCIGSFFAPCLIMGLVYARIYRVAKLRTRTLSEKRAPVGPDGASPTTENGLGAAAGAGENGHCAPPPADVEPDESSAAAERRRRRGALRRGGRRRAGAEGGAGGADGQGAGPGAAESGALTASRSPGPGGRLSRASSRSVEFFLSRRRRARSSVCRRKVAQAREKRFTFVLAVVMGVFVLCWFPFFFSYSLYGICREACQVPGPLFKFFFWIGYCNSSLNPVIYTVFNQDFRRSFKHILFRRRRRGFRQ

[8] = inhibitors of larval lipid processing in zebrafish, primary screen, whole organism, PED6 fluorescence, gall bladder and intestine (AID 686;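 active = a full or partial loss of lipid-probe fluorescence in the fish gall bladder, intestine or both, judged by eye; inactive = no fluorescence loss, or compound toxic to the fish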;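 note: larvae 5 to 7 days old with five fish per well; signal comes from phospholipase A2 cleavage of quenched PED6 carried via bile; overnight exposure to compound and PED6 before scoring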); details: Zebrafish larvae PED6 lipid processing, fluorescence scoring; screened at 20 µM (by protocol)
How it was run: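 Test system – live zebrafish larvae aged 5-7 days, whole organism · Buffer or medium – E3 fish medium · Reagent – quenched phospholipase substrate PED6, 100 nM final, ingested by larvae · Doses – 20 µM single dose · Incubation – overnight compound and PED6 incubation · Technique – visual fluorescence microscopy scoring of gall bladder, gut · Read-out basis – visual per-well fluorescence inhibition score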

[9] = loss of swimming-algae plug formation – whole organism, Chlamydomonas reinhardtii, WT vs cilia-less mutant, absorbance, 96-well, primary screen (AID 463189;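 active = inhibition at or above 50% relative to wild type and mutant plate controls; inactive = inhibition below 50%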;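 note: 0% = wild type cc124 cells in DMSO and 100% = ciliumless bld1 mutant cells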); details: Chlamydomonas reinhardtii gravitaxis, OD600 absorbance, 2 days; at 10 µM; stronger effect = higher value
[10] = measured here: cell density z-score
[11] = measured here: nuclear c-Myc green intensity z-score
[12] = measured here: nuclear pErk red intensity z-score, stronger effect = higher value

Compound | cell count [1] | inhibition [1] | inhibition [2] | nuclei count [2] | z-score [3, 10] | z-score [3, 11] | z-score [3, 12] | inhibition [4] | fluorescence slope [5] | NADPH fluorescence slope [6] | slope [7] | outcome [8] | inhibition [9]
O=C(O)CCCC(=O)Nc1ccn(-c2ccccc2)n1 | 639 | 3.1% (inactive) | -63.9% (inactive) | 142% | 2.2 | -2.05 | 0.525 | 20.3% (inactive) | -0.486 (inactive) | -2.7e-05 (inactive) | 0.00622 (inactive) | inactive | 11.2% (inactive)
N#CCCSCc1ccc(OCC(=O)O)cc1 | 547 | -22.2% (inactive) | -141% (inactive) | 138% | 0.922 | -1.08 | 0.0284 | 5.95% (inactive) | -0.488 (inactive) | -9.2e-05 (inactive) | 0.00635 (inactive) | inactive | 2.45% (inactive)
CCC12CN3CC(CC)(CN(C1)C3c1c(O)ccc3ccccc13)C2=O (configuration not stated) | 585 | -1.9% (inactive) | -44.2% (inactive) | 185% | -0.501 | 0.162 | 0.594 | 9.82% (inactive) | -0.336 (inactive) | 5.6e-06 (inactive) | 0.00425 (inactive) | inactive | 6.95% (inactive)
COc1ccccc1C(=O)N1CCCC1(C#N)c1ccccc1 (configuration not stated) | 653 | 1.8% (inactive) | -44.9% (inactive) | 121% | -0.569 | -0.677 | -0.674 | -6.48% (inactive) | -0.475 (inactive) | -0.000294 (inactive) | 0.00555 (inactive) | inactive | 13% (inactive)
O=C(OCCN1CCOCC1)c1ccc(OCCN2CCOCC2)cc1 | 573 | -2.2% (inactive) | -54.5% (inactive) | 130% | -0.658 | 0.853 | 0.881 | 1.75% (inactive) | -0.555 (inactive) | -5.3e-05 (inactive) | 0.00568 (inactive) | inactive | 32.3% (inactive)
O=C(c1cccc(Cl)c1)N1CCN(C(=O)c2ccccc2F)CC1 | 359 | -17.3% (inactive) | -357% (inactive) | 113% | -0.228 | -0.0273 | -2.04 | 1.75% (inactive) | -0.466 (inactive) | -1.8e-06 (inactive) | 0.00888 (inactive) | inactive | -3.06% (inactive)
CN(C)c1ccc(-c2nn3c(-c4ccc(Cl)cc4)nnc3s2)cc1 | 615 | -7.8% (inactive) | -183% (inactive) | 147% | 0.167 | -0.869 | -2.02 | 19.1% (inactive) | -0.409 (inactive) | -0.000319 (inactive) | 0.00702 (inactive) | inactive | 14.6% (inactive)
O=C(CN1C(=O)c2ccccc2C1=O)NCc1ccccn1 | 400 | -5.8% (inactive) | -67.3% (inactive) | 171% | 0.0865 | -1.72 | 1.07 | 5.42% (inactive) | -0.417 (inactive) | -0.000121 (inactive) | 0.00507 (inactive) | inactive | 26% (inactive)
O=C(O)c1ccc(OCCn2ccnc2)cc1 | 490 | -6.5% (inactive) | -141% (inactive) | 185% | -0.78 | -1.02 | 1.25 | 26.5% (inactive) | -0.473 (inactive) | -0.000213 (inactive) | 0.00534 (inactive) | inactive | 0.065% (inactive)
COc1ccc(CNC(=O)c2c(C)cc(=O)oc2C)cc1OC | 446 | 1.8% (inactive) | -121% (inactive) | 167% | 0.057 | 0.328 | 1.22 | -1.12% (inactive) | -0.427 (inactive) | -4.8e-05 (inactive) | 0.00518 (inactive) | inactive | -7.01% (inactive)
CCCOC(=O)CSC1=C(C#N)C(c2ccccc2OCC)C(C#N)C(=O)N1 (configuration not stated) | 487 | -1.9% (inactive) | -37.3% (inactive) | 101% | 0.769 | -0.531 | 1.5 | 7.48% (inactive) | -0.499 (inactive) | -0.000121 (inactive) | 0.00584 (inactive) | inactive | -14.4% (inactive)
COC(=O)c1sccc1NC(=O)c1c(C)cc(=O)oc1C | 553 | 2.4% (inactive) | -142% (inactive) | 138% | 0.942 | 0.338 | -0.793 | -8.76% (inactive) | -0.515 (inactive) | -3.4e-05 (inactive) | 0.00537 (inactive) | inactive | -11.2% (inactive)
CC1(C)Cc2c(C#N)c(NCC3CCCO3)nc(-c3ccco3)c2CO1 (configuration not stated) | 508 | -1.3% (inactive) | -83% (inactive) | 123% | -1.04 | 1.4 | -1.27 | 11.9% (inactive) | -0.337 (inactive) | 1e-05 (inactive) | 0.00551 (inactive) | inactive | 1.27% (inactive)
COc1ccc(CCCNC(=O)CC#N)cc1OC | 652 | -3.9% (inactive) | -14.5% (inactive) | 185% | -0.133 | 0.521 | -0.241 | 17% (inactive) | -0.512 (inactive) | -4.5e-05 (inactive) | 0.00537 (inactive) | inactive | 10.9% (inactive)
